System: HEK-293T
Experiment: Multiplex assay against HEK293T
Format: toxicity, cell-based
Details: human
Outline: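 Live cells were stained at seeding with Hoechst33342, BioTracker Green Microtubule Cytoskeleton Dye, MitoTracker Red and Annexin V Alexa Fluor 680. Following compound addition, they were imaged on a CQ1 microscope at 37°C and 5% CO2 and gated by CellPathfinder machine learning into Hoechst high-intensity objects or normal cells, with normal cells split into healthy, pyknosed or fragmented nuclei and pyknosed cells into mitotic or apoptotic. Tubulin, mitochondrial-mass and membrane-permeability phenotypes are per cents of healthy-nucleus cells.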

[1] = 12 h, 1 µM, compound concentration 1 uM, replicate 1
[2] = 12 h, 1 µM, compound concentration 1 uM, replicate 2
[3] = 12 h, 10 µM, compound concentration 10 uM, replicate 1
[4] = 12 h, 10 µM, compound concentration 10 uM, replicate 2
[5] = 24 h, 1 µM, compound concentration 1 uM, replicate 1
[6] = 24 h, 1 µM, compound concentration 1 uM, replicate 2
[7] = 24 h, 10 µM, compound concentration 10 uM, replicate 1
[8] = 24 h, 10 µM, compound concentration 10 uM, replicate 2
[9] = 48 h, 1 µM, compound concentration 1 uM, replicate 1
[10] = 48 h, 1 µM, compound concentration 1 uM, replicate 2
[11] = 48 h, 10 µM, compound concentration 10 uM, replicate 1
[12] = 48 h, 10 µM, compound concentration 10 uM, replicate 2

## COc1cc(C(=O)N(CCCc2ccccc2)Cc2ccc(CC(=O)O)cc2)cc(OC)c1C
[1]
  Population Apoptotic (%): 45%
  Population Fragmented Nuclei (%): 7%
  Population Healthy Nuclei (%): 82%
  Population Hoechst High Intensity Objects (%): 5%
  Population Membrane Permeable-Phenotype (%): 0%
  Population Mitochondria Different-Phenotype (%): 47%
  Population Mitotic Cells (%): 55%
  Population Normal (%): 94%
  Population Pyknosed Nuclei (%): 10%
  Population Tubulin-Different-Phenotype (%): 31%
  Total Cell Count: 395
[2]
  Population Apoptotic (%): 44%
  Population Fragmented Nuclei (%): 6%
  Population Healthy Nuclei (%): 84%
  Population Hoechst High Intensity Objects (%): 4%
  Population Mitochondria Different-Phenotype (%): 50%
  Population Normal (%): 95%
  Population Pyknosed Nuclei (%): 9%
  Population Tubulin-Different-Phenotype (%): 19%
  Total Cell Count: 410
[3]
  Population Apoptotic (%): 30%
  Population Fragmented Nuclei (%): 6%
  Population Healthy Nuclei (%): 77%
  Population Hoechst High Intensity Objects (%): 8%
  Population Membrane Permeable-Phenotype (%): 1%
  Population Mitochondria Different-Phenotype (%): 46%
  Population Mitotic Cells (%): 70%
  Population Normal (%): 91%
  Population Pyknosed Nuclei (%): 15%
  Population Tubulin-Different-Phenotype (%): 52%
  Total Cell Count: 431
[4]
  Population Apoptotic (%): 47%
  Population Fragmented Nuclei (%): 4%
  Population Healthy Nuclei (%): 82%
  Population Hoechst High Intensity Objects (%): 6%
  Population Membrane Permeable-Phenotype (%): 0%
  Population Mitochondria Different-Phenotype (%): 67%
  Population Mitotic Cells (%): 52%
  Population Normal (%): 93%
  Population Pyknosed Nuclei (%): 13%
  Population Tubulin-Different-Phenotype (%): 44%
  Total Cell Count: 438
[5]
  Population Apoptotic (%): 32%
  Population Fragmented Nuclei (%): 7%
  Population Healthy Nuclei (%): 78%
  Population Hoechst High Intensity Objects (%): 5%
  Population Membrane Permeable-Phenotype (%): 0%
  Population Mitochondria Different-Phenotype (%): 27%
  Population Mitotic Cells (%): 67%
  Population Normal (%): 94%
  Population Pyknosed Nuclei (%): 14%
  Population Tubulin-Different-Phenotype (%): 15%
  Total Cell Count: 483
[6]
  Population Apoptotic (%): 48%
  Population Healthy Nuclei (%): 82%
  Population Hoechst High Intensity Objects (%): 3%
  Population Mitochondria Different-Phenotype (%): 26%
  Population Mitotic Cells (%): 51%
  Population Normal (%): 96%
  Population Pyknosed Nuclei (%): 9%
  Population Tubulin-Different-Phenotype (%): 10%
  Total Cell Count: 507
[7]
  Population Apoptotic (%): 34%
  Population Fragmented Nuclei (%): 7%
  Population Healthy Nuclei (%): 80%
  Population Hoechst High Intensity Objects (%): 7%
  Population Membrane Permeable-Phenotype (%): 0%
  Population Mitochondria Different-Phenotype (%): 39%
  Population Mitotic Cells (%): 65%
  Population Normal (%): 92%
  Population Pyknosed Nuclei (%): 12%
  Population Tubulin-Different-Phenotype (%): 43%
  Total Cell Count: 549
[8]
  Population Apoptotic (%): 42%
  Population Healthy Nuclei (%): 79%
  Population Hoechst High Intensity Objects (%): 6%
  Population Mitochondria Different-Phenotype (%): 50%
  Population Mitotic Cells (%): 57%
  Population Normal (%): 93%
  Population Tubulin-Different-Phenotype (%): 38%
  Total Cell Count: 526
[9]
  Population Apoptotic (%): 30%
  Population Fragmented Nuclei (%): 12%
  Population Healthy Nuclei (%): 77%
  Population Hoechst High Intensity Objects (%): 1%
  Population Membrane Permeable-Phenotype (%): 1%
  Population Mitochondria Different-Phenotype (%): 16%
  Population Mitotic Cells (%): 69%
  Population Normal (%): 98%
  Population Pyknosed Nuclei (%): 9%
  Population Tubulin-Different-Phenotype (%): 11%
  Total Cell Count: 812
[10]
  Population Apoptotic (%): 26%
  Population Fragmented Nuclei (%): 9%
  Population Healthy Nuclei (%): 83%
  Population Hoechst High Intensity Objects (%): 3%
  Population Mitochondria Different-Phenotype (%): 17%
  Population Mitotic Cells (%): 73%
  Population Normal (%): 96%
  Population Pyknosed Nuclei (%): 7%
  Population Tubulin-Different-Phenotype (%): 9%
  Total Cell Count: 753
[11]
  Population Apoptotic (%): 32%
  Population Fragmented Nuclei (%): 12%
  Population Healthy Nuclei (%): 76%
  Population Hoechst High Intensity Objects (%): 4%
  Population Membrane Permeable-Phenotype (%): 1%
  Population Mitochondria Different-Phenotype (%): 29%
  Population Mitotic Cells (%): 67%
  Population Normal (%): 95%
  Population Pyknosed Nuclei (%): 11%
  Population Tubulin-Different-Phenotype (%): 29%
  Total Cell Count: 729
[12]
  Population Apoptotic (%): 33%
  Population Fragmented Nuclei (%): 15%
  Population Healthy Nuclei (%): 75%
  Population Hoechst High Intensity Objects (%): 8%
  Population Mitochondria Different-Phenotype (%): 37%
  Population Mitotic Cells (%): 66%
  Population Normal (%): 91%
  Population Pyknosed Nuclei (%): 9%
  Population Tubulin-Different-Phenotype (%): 34%
  Total Cell Count: 632

## Cc1ccccc1C(=O)Nc1ccc(C(=O)N2CCCC(N(C)C)c3ccccc32)cc1.Cl (configuration not stated)
[1]
  Population Apoptotic (%): 18%
  Population Fragmented Nuclei (%): 6%
  Population Healthy Nuclei (%): 80%
  Population Hoechst High Intensity Objects (%): 8%
  Population Membrane Permeable-Phenotype (%): 0%
  Population Mitochondria Different-Phenotype (%): 51%
  Population Mitotic Cells (%): 81%
  Population Normal (%): 91%
  Population Pyknosed Nuclei (%): 12%
  Population Tubulin-Different-Phenotype (%): 33%
  Total Cell Count: 519
[2]
  Population Apoptotic (%): 53%
  Population Fragmented Nuclei (%): 5%
  Population Healthy Nuclei (%): 79%
  Population Hoechst High Intensity Objects (%): 6%
  Population Mitochondria Different-Phenotype (%): 72%
  Population Mitotic Cells (%): 46%
  Population Normal (%): 93%
  Population Pyknosed Nuclei (%): 14%
  Population Tubulin-Different-Phenotype (%): 29%
  Total Cell Count: 412
[3]
  Population Apoptotic (%): 53%
  Population Fragmented Nuclei (%): 6%
  Population Healthy Nuclei (%): 70%
  Population Hoechst High Intensity Objects (%): 8%
  Population Membrane Permeable-Phenotype (%): 0%
  Population Mitochondria Different-Phenotype (%): 74%
  Population Mitotic Cells (%): 46%
  Population Normal (%): 91%
  Population Pyknosed Nuclei (%): 22%
  Population Tubulin-Different-Phenotype (%): 60%
  Total Cell Count: 233
[4]
  Population Apoptotic (%): 64%
  Population Fragmented Nuclei (%): 8%
  Population Healthy Nuclei (%): 72%
  Population Hoechst High Intensity Objects (%): 15%
  Population Mitochondria Different-Phenotype (%): 82%
  Population Mitotic Cells (%): 35%
  Population Normal (%): 84%
  Population Pyknosed Nuclei (%): 18%
  Population Tubulin-Different-Phenotype (%): 61%
  Total Cell Count: 285
[5]
  Population Apoptotic (%): 31%
  Population Fragmented Nuclei (%): 11%
  Population Healthy Nuclei (%): 79%
  Population Hoechst High Intensity Objects (%): 5%
  Population Membrane Permeable-Phenotype (%): 0%
  Population Mitochondria Different-Phenotype (%): 28%
  Population Mitotic Cells (%): 68%
  Population Normal (%): 94%
  Population Pyknosed Nuclei (%): 8%
  Population Tubulin-Different-Phenotype (%): 17%
  Total Cell Count: 727
[6]
  Population Apoptotic (%): 30%
  Population Fragmented Nuclei (%): 5%
  Population Healthy Nuclei (%): 83%
  Population Hoechst High Intensity Objects (%): 4%
  Population Mitochondria Different-Phenotype (%): 52%
  Population Mitotic Cells (%): 69%
  Population Normal (%): 95%
  Population Pyknosed Nuclei (%): 11%
  Population Tubulin-Different-Phenotype (%): 19%
  Total Cell Count: 567
[7]
  Population Apoptotic (%): 41%
  Population Fragmented Nuclei (%): 8%
  Population Healthy Nuclei (%): 70%
  Population Hoechst High Intensity Objects (%): 7%
  Population Membrane Permeable-Phenotype (%): 0%
  Population Mitochondria Different-Phenotype (%): 71%
  Population Mitotic Cells (%): 58%
  Population Normal (%): 92%
  Population Pyknosed Nuclei (%): 21%
  Population Tubulin-Different-Phenotype (%): 46%
  Total Cell Count: 268
[8]
  Population Apoptotic (%): 44%
  Population Fragmented Nuclei (%): 7%
  Population Healthy Nuclei (%): 73%
  Population Hoechst High Intensity Objects (%): 14%
  Population Mitochondria Different-Phenotype (%): 83%
  Population Mitotic Cells (%): 55%
  Population Normal (%): 85%
  Population Pyknosed Nuclei (%): 18%
  Total Cell Count: 285
[9]
  Population Apoptotic (%): 13%
  Population Fragmented Nuclei (%): 13%
  Population Healthy Nuclei (%): 78%
  Population Hoechst High Intensity Objects (%): 2%
  Population Membrane Permeable-Phenotype (%): 1%
  Population Mitochondria Different-Phenotype (%): 24%
  Population Mitotic Cells (%): 86%
  Population Normal (%): 97%
  Population Pyknosed Nuclei (%): 8%
  Population Tubulin-Different-Phenotype (%): 17%
  Total Cell Count: 1095
[10]
  Population Apoptotic (%): 34%
  Population Fragmented Nuclei (%): 10%
  Population Healthy Nuclei (%): 82%
  Population Hoechst High Intensity Objects (%): 4%
  Population Membrane Permeable-Phenotype (%): 0%
  Population Mitochondria Different-Phenotype (%): 30%
  Population Mitotic Cells (%): 65%
  Population Normal (%): 95%
  Population Pyknosed Nuclei (%): 6%
  Population Tubulin-Different-Phenotype (%): 14%
  Total Cell Count: 722
[11]
  Population Apoptotic (%): 55%
  Population Fragmented Nuclei (%): 10%
  Population Healthy Nuclei (%): 69%
  Population Hoechst High Intensity Objects (%): 6%
  Population Membrane Permeable-Phenotype (%): 0%
  Population Mitochondria Different-Phenotype (%): 69%
  Population Mitotic Cells (%): 44%
  Population Normal (%): 93%
  Population Pyknosed Nuclei (%): 20%
  Population Tubulin-Different-Phenotype (%): 49%
  Total Cell Count: 283
[12]
  Population Apoptotic (%): 63%
  Population Fragmented Nuclei (%): 9%
  Population Healthy Nuclei (%): 77%
  Population Mitochondria Different-Phenotype (%): 72%
  Population Mitotic Cells (%): 36%
  Population Pyknosed Nuclei (%): 12%
  Population Tubulin-Different-Phenotype (%): 41%
  Total Cell Count: 314

From ChEMBL document CHEMBL5058577, “EUbOPEN Chemogenomics Library 2 (Multiplex)” (2022)
